Assay results from ChEMBL document CHEMBL4316599, “Synthesis, in vitro and in vivo biological evaluation of substituted 3-(5-imidazo[2,1-b]thiazolylmethylene)-2-indolinones as new potent anticancer agents” (Eur J Med Chem, 2019).

Assays:
[1] = biological target: T1, Tubulin (Bos taurus) (UniProt Q6B856+Q862L2+Q862F3); assay: Inhibition of [3H]colchicine binding to bovine brain tubulin at 5 uM after 20 mins relative to control
Procedure, shortened: (§1)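 Reaction mixtures held 1 μM tubulin, 5 μM [³H]colchicine and test compound at 5 or 50 μM. Read-out was percent inhibition of colchicine binding.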

[2] = biological target: T1, Tubulin (Bos taurus); assay: Inhibition of [3H]colchicine binding to bovine brain tubulin at 50 uM after 20 mins relative to control; procedure, shortened: as §1
[3] = system: K562; assay: Cell cycle arrest in human K562 cells assessed as mitotic index at 10 times IC50 by Giemsa staining-based assay (reference value: 3%); format: functional
[4] = system: Prostatic carcinoma cell; assay: Cytotoxicity against human prostate cancer cells after 48 hrs by SRB assay; format: functional
Procedure, shortened: (§2)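 NCI-60 screen: single-dose pass at 10^-5 M, then a five-concentration assay from 10^-9 to 10^-4 M (highest 100 μM). Exposure was 48 h under standard NCI protocols. GI50, TGI and LC50 were derived per cell line and averaged by subpanel. Repeated tests are the mean of two experiments.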

[5] = system: Breast carcinoma cell; assay: Cytotoxicity against human breast cancer cells after 48 hrs by SRB assay; format: functional; procedure, shortened: as §2
[6] = system: K562; assay: Cell cycle arrest in human K562 cells assessed as mitotic index at 5 times IC50 by Giemsa staining-based assay (reference value: 3%); format: functional
[7] = Cytotoxicity against human COLON cells after 48 hrs by SRB assay; format: functional; procedure, shortened: as §2
[8] = system: Ovarian carcinoma cell; assay: Cytotoxicity against human ovarian cancer cells after 48 hrs by SRB assay; format: functional; procedure, shortened: as §2
[9] = system: K562; assay: Cell cycle arrest in human K562 cells assessed as mitotic index at IC50 by Giemsa staining-based assay (reference value: 3%); format: functional
[10] = system: Melanoma cell line; assay: Cytotoxicity against human melanoma cells after 48 hrs by SRB assay; format: functional; procedure, shortened: as §2
[11] = system: K562; assay: Cytotoxicity against human K562 cells after 48 hrs by SRB assay; format: functional, cell-based
[12] = biological target: Tubulin (Bos taurus, UniProt Q6B856+Q862L2+Q862F3); assay: Inhibition of bovine brain tubulin polymerization after 20 mins by spectrophotometric analysis
Procedure, shortened: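 Bovine brain tubulin (10 μM) in glutamate buffer preincubated with varying compound levels at 30 °C, then chilled to 0 °C. GTP added to 0.4 mM final, then warmed to 30 °C. Assembly followed by turbidity at 350 nm. IC50 is the concentration halving the extent of assembly after 20 min.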

[13] = system: CNS carcinoma cell; assay: Cytotoxicity against human CNS cancer cells after 48 hrs by SRB assay; format: functional; procedure, shortened: as §2
[14] = system: Renal cancer cell line; assay: Cytotoxicity against human renal cancer cells after 48 hrs by SRB assay; format: functional; procedure, shortened: as §2
[15] = system: K562; assay: Cytotoxicity against human K562 cells after 16 hrs by SRB assay; details: K562, 16 h
[16] = system: NSCLC; assay: Cytotoxicity against human NSCLC cells after 48 hrs by SRB assay; format: functional; procedure, shortened: as §2
[17] = system: Leukemia cell; assay: Cytotoxicity against human leukemia cells after 48 hrs by SRB assay; format: functional; procedure, shortened: as §2
[18] = system: B16-BL6; assay: Antitumor activity mouse B16-BL6 cells implanted in C57BL/6 mouse assessed tumor growth inhibition at 30 mg/kg, ip dosed every other day for 18 days relative to control; format: functional; details: 432 h, read-out: TGI
Procedure, shortened: (§3)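 Syngeneic allograft: C57BL/6 mice, six weeks old, given 2.5×10^5 BL6-B16 or E0771 cells subcutaneously in the dorsolateral flank in PBS. Dosing began at about 100 mm³. Test compound or reference was given intraperitoneally every other day in 50 μL DMSO, with DMSO vehicle controls. Tumor volume was compared with the vehicle group, 5 animals per group, mean ± SEM, by 2-way ANOVA with Bonferroni correction.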

[19] = system: E0771; assay: Antitumor activity mouse E0771 cells implanted in C57BL/6 mouse assessed tumor growth inhibition at 30 mg/kg, ip dosed every other day for 20 days relative to control; format: functional; details: 480 h, read-out: TGI; procedure, shortened: as §3
[20] = read-out: LC50 (the source's name)

Molecule `Cc1nc2sccn2c1-c1nc2sccn2c1C=C1C(=O)Nc2cc(Cl)ccc21` has an inhibition [1] of 15% and an inhibition [2] of 28%.
`COc1nc2sc(C)cn2c1/C=C1/C(=O)Nc2ccccc21` gave an Activity [3] of 80%, an inhibition [1] of 39% and a GI50 [4] of 2.09 µM. The TGI [4] was 45 µM, the GI50 [5] was 2.52 µM and the TGI [5] was 67.3 µM. It also gave an Activity [6] of 61%, a GI50 [7] of 0.8 µM and a TGI [7] of 56.8 µM. For the same molecule, the CC50 [7, 20] was 93.3 µM, the GI50 [8] was 6.29 µM and the LC50 (50% lethal concentration) [8] was 96.3 µM. The TGI [8] was 55.6 µM, the inhibition [2] was 81% and the Activity [9] was 42%. The GI50 [10] was 16.2 µM, the TGI [10] was 74.8 µM and the CC50 [10, 20] was 94.9 µM. The Activity [11] was “Dose-dependent effect”, the IC50 [12] was 3.4 µM and the GI50 [13] was 1.97 µM. For the same molecule, the TGI [13] was 40.1 µM, the CC50 [13, 20] was 87.9 µM and the GI50 [14] was 3.53 µM. The TGI [14] was 67.6 µM, the IC50 [15] was 1 µM and the GI50 [16] was 5.68 µM. The LC50 [16] was 99 µM, the TGI [16] was 65.2 µM and the GI50 [17] was 0.5 µM. It also gave an LC50 [17] of 93.7 µM and a TGI [17] of 7.25 µM.
With `COc1ccc(/C=C\c2cc(OC)c(OC)c(OC)c2)cc1O` [COMBRETASTATIN A4] the Activity [3] was 61%, the Activity [6] was 32% and the Activity [9] was 15%. The Activity [11] was “Dose-dependent effect”, the inhibition in vivo at 30 mg/kg [18] was 16 to 18% and the IC50 [15] was 0.004 µM. The inhibition in vivo at 30 mg/kg [19] was 30.9%.
